This passage reports relative binding affinity (RBA), Ki and Kd results from ChEMBL document CHEMBL1139455, “Three-dimensional quantitative structure-activity relationship modeling of cocaine binding by a novel human monoclonal antibody” (J Med Chem, 2004).

What is called pKi is −log10 of the Ki, conventionally taken in molar units. A low value points to a large Ki. For orientation: pKd means the negative decadic logarithm of the Kd, by convention in mol/L. Read a high pKd as a low Kd.

pKd, pKi: −log10 of the molar value.

Assay [1] deals with Monoclonal antibody (mAb) 2E2. Description: Binding affinity against human monoclonal antibody (mAb) 2E2 relative to cocaine by ELISA method. In outline:
(§1)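 Competition ELISA with human mAb 2E2 (from SCID mouse ascites, partially purified by sodium sulfate precipitation and protein A chromatography). Detection with biotinylated goat anti-human IgG (γ-chain-specific). IC50 obtained by three-parameter logistic fit. RBA is the competitor IC50 divided by the cocaine IC50. Values are averages of three or more independent experiments, each done in duplicate.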

Assay [2] concerns the target Monoclonal antibody (mAb) 2E2. Description: Binding affinity towards human monoclonal antibody 2E2 using [3H]cocaine. In outline:
(§2)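 Radioligand competition with 1 nM [3H]-cocaine diluted with 14 nM unlabeled cocaine and 0.4 nM mAb 2E2, against varying unlabeled competitor. Separation was by double-antibody precipitation (goat anti-human Fc) and read by scintillation counting. Duplicate data were fitted to a three-parameter logistic equation for IC50. RBA is the Ki of the compound divided by the Ki of cocaine. Three repeats were run.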

Assay [3] has as its system Monoclonal antibody (mAb) 2E2. Nature of the assay: Binding affinity against human monoclonal antibody (mAb) 2E2 by ELISA. In outline:
as §1

Assay [4] relates to Monoclonal antibody (mAb) 2E2. Description: Relative binding affinity for human monoclonal antibody (mAb) 2E2.
Assay [5] deals with Monoclonal antibody (mAb) 2E2. Description: Dissociation Constant for human monoclonal antibody 2E2 with [3H]cocaine. In a few lines:
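Saturation binding of [3H]-cocaine to mAb 2E2. Bound ligand was separated by double-antibody precipitation, using goat anti-human Fc as the first antibody, and counted by liquid scintillation. Kd was fitted from counts per minute against total cocaine concentration to a binding isotherm. Points are averages of duplicates. Each experiment was run three times.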

Assay [6] has as its system Monoclonal antibody (mAb) 2E2. Description: Relative binding affinity against human monoclonal antibody (mAb) 2E2 compared to cocaine.
The target of assay [7] is Monoclonal antibody (mAb) 2E2. Nature of the assay: Relative binding affinity against human monoclonal antibody 2E2 compared to [3H]cocaine. In outline:
as §2

The compound `CN(C)C(=O)[C@@H]1C2CCC(C[C@@H]1OC(=O)c1ccccc1)N2C` (some centres undefined) returned a relative binding affinity (RBA) in assay [1] of 7.4.
In assay [1], `C[N+]1([O-])[C@@H]2CC[C@H]1C[C@@H](OC(=O)C(CO)c1ccccc1)C2` (some centres undefined) gave a relative binding affinity (RBA) of 90000.
Turning to `COC(=O)[C@H]1[C@@H](OC(=O)c2ccccc2)C[C@@H]2CC[C@H]1N2C` [COCAINE], the pKi in assay [2] was 8.46. In addition, the relative binding affinity (RBA) in assay [3] and in assay [4] was 1 each time. Further, the negative logarithm of the Kd (pKd) in assay [5] was 8.36.
For the compound `CN1C2CCC1[C@@H](C(=O)O)[C@@H](O)C2` (some centres undefined), the relative binding affinity (RBA) in assay [1] and in assay [6] was 28000 throughout. Besides, in assay [7], the pKi is 4.02.
`COC(=O)[C@@H]1C2CC[C@H](C[C@@H]1c1ccccc1)N2C` had a relative binding affinity (RBA) in assay [1] of 29.
On the same count and under the same terms, under `CCCOC(=O)[C@@H]1C2CCC(C[C@@H]1OC(=O)c1ccccc1)N2C` (some centres undefined) stands 0.23; under `COC(=O)C1=CCC2CCC1N2C` (centres undefined), 21000; under `CN1C2CCC1CC(O)C2` (centres undefined), 91000.
`CCOC(=O)[C@@H]1C2C(C)CC(C[C@@H]1OC(=O)c1ccccc1)N2C` (some centres undefined) gave a relative binding affinity (RBA) in assay [1] of 0.21.
In turn, `COC(=O)[C@@H]1C2CCC(C[C@@H]1c1ccc(Cl)c(Cl)c1)N2C` (some centres undefined) had a relative binding affinity (RBA) in assay [1] of 8.5.
Still for that read-out and setting: with `CN1[C@@H]2C[C@@H](OC(=O)[C@H](CO)c3ccccc3)C[C@H]1[C@@H]1O[C@H]12` the figure was 49000; with `COC(=O)[C@H]1C2CCC(C[C@@H]1OC(=O)c1ccccc1)N2` (stereo in doubt; 36), 1100.
`COC(=O)[C@H]1[C@@H](c2ccc(F)cc2)C[C@H]2CC[C@H]1N2C` yielded a relative binding affinity (RBA) in assay [1] of 19.
On the same count and under the same terms, with `CON(C)C(=O)[C@@H]1C2CCC(C[C@@H]1OC(=O)c1ccccc1)N2C` (some centres undefined) the figure was 21.
In assay [1], `CN1C2CCC1[C@@H](C(=O)O)[C@@H](OC(=O)c1ccc(O)cc1)C2` (some centres undefined) gave a relative binding affinity (RBA) of 36.
In the case of `COC(=O)[C@@H]1C2CCC(C[C@@H]1OC(=O)c1cccc(O)c1)N2C` (some centres undefined), in assay [1], the relative binding affinity (RBA) turned out to be 8.4.
On to `COC(=O)C1C2CCC(C[C@@H]1c1ccc(C)cc1)N2C` (single isomer, unassigned), for which the relative binding affinity (RBA) in assay [1] amounted to 14.
In the case of `CNC(=O)[C@@H]1C2CCC(C[C@@H]1OC(=O)c1ccccc1)N2C` (some centres undefined), the relative binding affinity (RBA) in assay [1] is 29.
The compound `CCCC[N+]1(C)C2CC(OC(=O)[C@H](CO)c3ccccc3)CC1C1OC12` (some centres undefined) had a relative binding affinity (RBA) in assay [1] of 3700.
On the same count and under the same terms, under `COC(=O)[C@H]1C2CCC(C[C@@H]1OC(=O)c1ccccc1)N2` (stereo in doubt) stands 1800.
As to `CN1C2CCC1[C@@H](C(=O)O)[C@@H](OC(=O)c1ccccc1)C2` (some centres undefined), the relative binding affinity (RBA) came to 9.8 in assay [1] and 12 in assay [6]. Further, in assay [7], the pKi is 7.37.
As for `CN1C2CCC1[C@@H](C(N)=O)[C@@H](OC(=O)c1ccccc1)C2` (some centres undefined), the relative binding affinity (RBA) in assay [1] came to 22.
In the case of `COC(=O)[C@@H]1C2CCC(C[C@@H]1OC(=O)c1ccccc1)N2` (some centres undefined), in assay [1], the relative binding affinity (RBA) was determined as 4.3.
As to `COC(=O)C1C2CC[C@H](C[C@@H]1c1ccc(Cl)cc1)N2C` (some centres undefined), the relative binding affinity (RBA) in assay [1] came out at 9.3.
Take `C[N+]1(C)[C@@H]2C[C@@H](OC(=O)[C@H](CO)c3ccccc3)C[C@H]1[C@@H]1O[C@@H]12`: the relative binding affinity (RBA) in assay [1] was found to be 5900.
In assay [1], `CN1C2CCC1[C@@H](C(=O)Oc1ccccc1)[C@@H](c1ccc(Cl)cc1)C2` (some centres undefined) returned a relative binding affinity (RBA) of 1.7.
Compound `CN1C2CC(OC(=O)[C@](O)(CO)c3ccccc3)CC1C1OC12` (some centres undefined) showed a relative binding affinity (RBA) in assay [1] of 59000.
For the compound `COC(=O)[C@@H]1C2CCC(C[C@@H]1O)N2C` (some centres undefined), the relative binding affinity (RBA) was 2500 in assay [1] and 1500 in assay [6]. Moreover, in assay [7], the pKi is 5.28.
For the compound `COC(=O)[C@@H]1C2CCC(C[C@@H]1c1ccc(I)cc1)N2C` (some centres undefined), the relative binding affinity (RBA) in assay [1] stood at 4.5.
Regarding `O=C(O[C@H]1CC2CCC(N2)[C@H]1C(=O)O)c1ccccc1` (some centres undefined), in assay [1], the relative binding affinity (RBA) is 120.
`CN1C2CCC1[C@@H](C(=O)O)[C@@H](OC(=O)c1cccc(O)c1)C2` (some centres undefined) had a relative binding affinity (RBA) in assay [1] of 32.
On the same count and under the same terms, under `C[N+]1([O-])C2CC(OC(=O)[C@H](CO)c3ccccc3)CC1C1OC12` (some centres undefined) stands 130000.
For `CCOC(=O)[C@@H]1C2CCC(C[C@@H]1OC(=O)c1ccccc1)N2C` (some centres undefined) [COCAETHYLENE], the relative binding affinity (RBA) in assay [1] stood at 0.74; in assay [6], 0.97. Besides, in assay [7], the pKi is 8.47.
